What was measured:
[1] = test system: GAPDH isozymes; details: ref PMID: 12788228, PMID: 2353814; cited from earlier work
[2] = molecular target: recombinant human GST-GAPDHS (Homo sapiens, UniProt O14556); experiment: GAPDHS dose response / IC50 determination; format: biochemical
In short: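 IC50 against GST-GAPDHS used the single-point assay conditions with two-fold serial dilutions in DMSO, giving 10 final concentrations from 80 µM to […]. Percent inhibition at each concentration was fitted to a four-parameter variable-slope equation for IC50 and Hill slope. Some runs included 0.01% Tween-20 (final). Ligand efficiency and binding efficiency index were calculated from IC50.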

[3] = test system: purified his-GAPDHS; details: baculovirus/insect cell expressed his-GAPDHS ref 22; cited from earlier work

recombinant human GST-GAPDHS, sequence (O14556 69-408): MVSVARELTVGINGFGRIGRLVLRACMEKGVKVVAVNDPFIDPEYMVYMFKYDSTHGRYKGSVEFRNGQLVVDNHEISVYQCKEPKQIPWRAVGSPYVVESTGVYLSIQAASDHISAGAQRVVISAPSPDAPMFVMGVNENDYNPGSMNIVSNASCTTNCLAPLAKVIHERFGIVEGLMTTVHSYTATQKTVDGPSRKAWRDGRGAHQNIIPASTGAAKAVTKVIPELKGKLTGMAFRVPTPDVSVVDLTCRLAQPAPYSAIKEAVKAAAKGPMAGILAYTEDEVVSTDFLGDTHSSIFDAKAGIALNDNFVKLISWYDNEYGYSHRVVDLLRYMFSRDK

In the case of `CC1=CC(=O)c2ccccc2C1=O` [Menadione], the “inhibitor of GAPDH isozymes in vivo” value [1] is given as “non-selective inhibitor”, the IC50 ([2]; IC50, follow up, absence of Tween-20, dry powder, no detergent) is given as 47 µM and the IC50 ([2]; IC50 in the presence of 0.01% Tween-20, dry powder, 0.01% Tween-20) is given as 53 µM. For the same compound, the “active in Prestwick screen against his-GAPDHS” value [3] was “identified as actives”.

Reference: publication PMC3134944 (Current Chemical Genomics, 2011)
